Experimental data: ChEMBL document CHEMBL1157379, “Transcriptional response of Candida parapsilosis following exposure to farnesol” (2007)

Experiments:
Type in all cases: functional
[1] = tested on: Candida parapsilosis; assay: Increase in ATP2 gene expression in Candida parapsilosis CLIB214 at 50 uM after 2 hrs by microarray based transcriptional profiling relative to control
How it was run: (§1)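 Strain CLIB214 grown overnight in YPD at 30°C, diluted to A600 0.2 in fresh YPD at 30°C. After 4 h (A600 0.8), farnesol (40 mM methanol stock) added to 50 μM final, or an equal methanol volume as control; cells harvested 2 h later. RNA was accepted only with a 28S/18S ratio of 1.6–2.2. Cy3/Cy5-dCTP-labelled cDNA was made from 25 μg total RNA. Hybridisation was to duplicate-spotted 68-mer oligo arrays (3,849 genes) at 42°C for about 16 h. Six individual comparisons.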

[2] = tested on: Candida parapsilosis; assay: Increase in CGD gene ortholog accession number orf19.1368 expression in Candida parapsilosis CLIB214 at 50 uM after 2 hrs by microarray based transcriptional profiling relative to control; how it was run: as §1
[3] = tested on: Candida parapsilosis; assay: Decrease in ARG11 gene expression in Candida parapsilosis CLIB214 at 50 uM after 2 hrs by microarray based transcriptional profiling relative to control
How it was run: (§2)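 Cells in YPD at 30°C treated with 50 μM farnesol at 4 h, with a methanol control. RNA harvested 2 h later and kept only if 28S/18S ratio was 1.6–2.2 with no degradation. 25 μg total RNA oligo-dT primed and labeled with Cy3/Cy5-dCTP. Labeled cDNA hybridized about 16 h at 42°C to duplicate-spotted 68-mer oligo arrays. Six individual comparisons analyzed statistically.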

[4] = tested on: Candida parapsilosis; assay: Decrease in CGD gene ortholog accession number orf19.7118 expression in Candida parapsilosis CLIB214 at 50 uM after 2 hrs by microarray based transcriptional profiling relative to control; how it was run: as §1
[5] = tested on: Candida parapsilosis; assay: Decrease in ZCF23 gene expression in Candida parapsilosis CLIB214 at 50 uM after 2 hrs by microarray based transcriptional profiling relative to control; how it was run: as §1
[6] = tested on: Candida parapsilosis; assay: Decrease in CGD gene ortholog accession number orf19.5212 expression in Candida parapsilosis CLIB214 at 50 uM after 2 hrs by microarray based transcriptional profiling relative to control; how it was run: as §2
[7] = tested on: Candida parapsilosis; assay: Increase in KEX2 gene expression in Candida parapsilosis CLIB214 at 50 uM after 2 hrs by microarray based transcriptional profiling relative to control
How it was run: (§3)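 Strain grown overnight in YPD at 30°C, diluted to A600 0.2 in YPD at 30°C; farnesol (40 mM methanol stock) added at 4 h (A600 0.8), final 50 μM; methanol-only control. Cells collected 2 h later for RNA. Labelled cDNA from 25 μg total RNA (Cy3/Cy5-dCTP) hybridized to 68-mer oligo arrays at 42°C ~16 h; six individual comparisons analysed statistically.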

[8] = tested on: Candida parapsilosis; assay: Increase in CDC20 gene expression in Candida parapsilosis CLIB214 at 50 uM after 2 hrs by microarray based transcriptional profiling relative to control; how it was run: as §1
[9] = tested on: Candida parapsilosis; assay: Decrease in CGD gene ortholog accession number orf19.1608 expression in Candida parapsilosis CLIB214 at 50 uM after 2 hrs by microarray based transcriptional profiling relative to control; how it was run: as §2
[10] = tested on: Candida parapsilosis; assay: Antifungal activity against Candida parapsilosis CLIB214 assessed as reduction of biofilm formation at 100 uM added 4 hrs after […] growth by crystal violet assay; design: scale not given: the % may be the effect or the level left
How it was run: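 Cells grown overnight in YNB, diluted to A600 1, and left to adhere 2 h at 37°C. Nonadherent cells washed off with PBS, then fresh YNB added and plates incubated 24 h at 37°C. Biofilms stained with 0.1% crystal violet for 15 min at 30°C, destained 4 h in 33% acetic acid, and read at A570.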

[11] = tested on: Candida parapsilosis; assay: Antifungal activity against Candida parapsilosis CLIB214 assessed as induction of cell death at 50 uM added 4 hrs after […] growth after 2 hrs by propidium iodide staining method
How it was run: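 After 2 h exposure to 50 μM farnesol (methanol stock; methanol-only control), cells were washed twice in PBS and stained with propidium iodide at 10 μg ml−1 in PBS for 5 min. Dead-cell percentage was scored by fluorescence microscopy (Texas Red filter), counting at least 150 cells in each of three independent experiments.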

[12] = tested on: Candida parapsilosis; assay: Antifungal activity against Candida parapsilosis CLIB214 assessed as growth inhibition at 50 uM added after 8 hrs of bacterial growth measured after 2 hrs; settings: Lodderomyces parapsilosis
How it was run: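 Overnight YPD culture at 30°C diluted to A600 0.2 in YPD. Farnesol added to 50 μM final at 2, 4, 6 or 8 h of growth (A600 about 0.8 at 4 h, 2.3 at 6 h, 6 at 8 h). Growth compared with methanol controls by A600 or cell counts.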

[13] = tested on: Candida albicans; assay: Antifungal activity against Candida albicans assessed as microbila killing effect
[14] = tested on: Candida parapsilosis; assay: Increase in HAS1 gene expression in Candida parapsilosis CLIB214 at 50 uM after 2 hrs by microarray based transcriptional profiling relative to control; how it was run: as §3
[15] = tested on: Candida parapsilosis; assay: Increase in CGD gene ortholog accession number orf19.854 expression in Candida parapsilosis CLIB214 at 50 uM after 2 hrs by microarray based transcriptional profiling relative to control; how it was run: as §3
[16] = tested on: Candida parapsilosis; assay: Increase in CGD gene ortholog accession number orf19.3501 expression in Candida parapsilosis CLIB214 at 50 uM after 2 hrs by microarray based transcriptional profiling relative to control; how it was run: as §1
[17] = tested on: Candida parapsilosis; assay: Increase in PDE2 gene expression in Candida parapsilosis CLIB214 at 50 uM after 2 hrs by microarray based transcriptional profiling relative to control; how it was run: as §3
[18] = tested on: Candida parapsilosis; assay: Reduction in GCN3 gene expression in Candida parapsilosis CLIB214 by RT-PCR
How it was run: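 Cultures in YPD at 30°C, diluted to A600 0.2; 50 μM farnesol (final) or methanol added at 4 h, RNA harvested 2 h later. RT-PCR: 95°C hot start 1 min 30 s, then 26 cycles (95°C 40 s, 55°C 2 min, 72°C 3 min), final 72°C 5 min; each gene signal normalized to ACT1.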

[19] = tested on: Candida parapsilosis; assay: Decrease in PIKA gene expression in Candida parapsilosis CLIB214 at 50 uM after 2 hrs by microarray based transcriptional profiling relative to control; how it was run: as §1
[20] = tested on: Candida parapsilosis; assay: Decrease in RIA1 gene expression in Candida parapsilosis CLIB214 at 50 uM after 2 hrs by microarray based transcriptional profiling relative to control; how it was run: as §1
[21] = tested on: Candida parapsilosis; assay: Decrease in PGA55 gene expression in Candida parapsilosis CLIB214 at 50 uM after 2 hrs by microarray based transcriptional profiling relative to control; how it was run: as §1
[22] = tested on: Candida parapsilosis; assay: Decrease in CGD gene ortholog accession number orf19.5022 expression in Candida parapsilosis CLIB214 at 50 uM after 2 hrs by microarray based transcriptional profiling relative to control; how it was run: as §2
[23] = tested on: Candida parapsilosis; assay: Increase in CGD gene ortholog accession number orf19.966 expression in Candida parapsilosis CLIB214 at 50 uM after 2 hrs by microarray based transcriptional profiling relative to control; how it was run: as §3
[24] = tested on: Candida parapsilosis; assay: Increase in CGD gene ortholog accession number orf19.3185 expression in Candida parapsilosis CLIB214 at 50 uM after 2 hrs by microarray based transcriptional profiling relative to control; how it was run: as §1

For `CC(C)=CCC/C(C)=C/CC/C(C)=C/CO` [FARNESOL], the “fold change (FC)” value [1] was 2.16, the “fold change (FC)” value [2] was 1.59 and the “fold change (FC)” value [3] was 1.56. The “fold change (FC)” value [4] was 1.56, the “fold change (FC)” value [5] was 1.97 and the “fold change (FC)” value [6] was 2.33. For the same compound, the “fold change (FC)” value [7] was 1.57, the “fold change (FC)” value [8] was 1.51 and the “fold change (FC)” value [9] was 1.62. The Activity [10] was 30%, the Activity [11] was 20% and the inhibition at 50 µM [12] was 9.5%. The Activity [13] was 80%, the “fold change (FC)” value [14] was 1.7 and the “fold change (FC)” value [15] was 1.69. The “fold change (FC)” value [16] was 1.63, the “fold change (FC)” value [17] was 1.67 and the “fold change (FC)” value [18] was 1.54. The “fold change (FC)” value [19] was 1.65, the “fold change (FC)” value [20] was 1.65 and the “fold change (FC)” value [21] was 1.76. For the same compound, the “fold change (FC)” value [22] was 1.85, the “fold change (FC)” value [23] was 1.6 and the “fold change (FC)” value [24] was 1.6.
